From ChEMBL document CHEMBL1152565, “Furo[3',2':3,4]naphtho[1,2-d]imidazole derivatives as potential inhibitors of inflammatory factors in sepsis” (Bioorg Med Chem, 2009)
Activity calls are given as the source filed them. No cut-off for these calls is given here.

Experiments:
[1] = Antiinflammatory activity against Sprague-Dawley rat neutrophils assessed as inhibition of fMLP/cytochalasin B-induced beta-glucuronidase release; format: functional, cell-based; conditions: Neutrophil
Procedure, shortened: (§1)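 Rat (Sprague-Dawley) peripheral blood neutrophils incubated with test compound 5 min at 37 °C, then stimulated with fMLP (0.3 μM)/cytochalasin B (5 μg/ml) for 45 min. β-Glucuronidase and lysozyme measured in supernatant. Compound stocks in DMSO; final DMSO <0.5% (v/v). Means ± SE of at least three separate experiments.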

RAW264.7 [2] = test: Inhibition of LPS-induced nitric oxide accumulation in mouse RAW264.7 cells; format: functional, cell-based
Procedure, shortened: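 RAW 264.7 macrophages grown in DMEM with 5% FBS at 37 °C, 5% CO2, and stimulated with LPS. Nitrite accumulated in medium read with Griess reagent (sulfanilamide/N-(1-naphthyl)ethylenediamine in phosphoric acid, 5 min) at OD550 against sodium nitrite standard in culture medium. IC50 as means ± SE of at least three experiments.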

[3] = Antiinflammatory activity against Sprague-Dawley rat neutrophils assessed as inhibition of fMLP/cytochalasin B-induced lysozyme release; format: functional, cell-based; conditions: Neutrophil; procedure, shortened: as §1
Rattus norvegicus [4] = species on record: Rattus norvegicus; test: Inhibition of PMA-induced superoxide generation in Sprague-Dawley rat neutrophils; format: functional; conditions: Neutrophil
Procedure, shortened: (§2)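 Sprague-Dawley rat peripheral blood neutrophils preincubated with compound 5 min at 37 °C, then stimulated 30 min with fMLP (0.3 μM)/CB (5 μg/mL) or PMA (3 nM) in presence of cytochrome c. Superoxide quantified as superoxide dismutase-inhibitable cytochrome c reduction. Final DMSO <0.5% (v/v). IC50 as means ± SE, at least three separate experiments.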

Neutrophil = test: Inhibition of fMLP-induced superoxide generation in Sprague-Dawley rat neutrophils; format: functional, cell-based; procedure, shortened: as §2
RAW264.7 [5] = test: Cytotoxicity against mouse RAW264.7 cells up to 10 uM after 24 hrs by methylene blue assay; format: cell-based; conditions: raw264.7, 24 h
Procedure, shortened: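 RAW 264.7 cells seeded at 2×10^5 cells/well, given LPS plus various compound concentrations for 24 h. Stained with 1% methylene blue for 40 min, washed, dye released with 1% sarcosyl for 4 h, absorbance read at 570 nm. LPS-treated cells without compound set as 100% survival.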

RAW264.7 [6] = test: Inhibition of LPS-induced iNOS protein expression in mouse RAW264.7 cells after 2 hrs by Western blot; format: functional, cell-based
Procedure, shortened: (§3)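 RAW 264.7 cells (5×10^5 cells/well) pretreated with compound 2 h, then stimulated with LPS 0.1 μg/mL for 24 h. Lysed in RIPA buffer, protein measured by Bradford, 15 μg run on 8% SDS–PAGE and immunoblotted for iNOS with ECL detection. Bands quantified densitometrically relative to β-actin.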

Rattus norvegicus [7] = test: Inhibition of sepsis-induced PGE2 production in cecal ligation and puncture Sprague-Dawley rat model serum at 10 mg/kg, ip treated 1 hr before surgery measured after 24 hrs of surgery by ELISA; format: functional; conditions: route intraperitoneal
Procedure, shortened: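 Sprague-Dawley rats aged 6–8 weeks (3–4 per group) pretreated intraperitoneally with 10 mg/kg compound or hydrocortisone 1 h before cecal ligation and puncture, saline-resuscitated after. Blood taken from portal vein 24 h post-surgery, centrifuged 3000 rpm 20 min, serum stored at -70 °C. PGE2 measured by ELISA; average of three independent studies.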

RAW264.7 [8] = test: Inhibition of LPS-induced iNOS protein expression in mouse RAW264.7 cells at 5 uM after 2 hrs by Western blot; format: functional, cell-based; procedure, shortened: as §3
Rattus norvegicus [9] = test: Inhibition of iNOS mRNA expressing in cecal ligation and puncture Sprague-Dawley rat model at 10 mg/kg, ip treated 1 hr before surgery measured after 24 hrs of surgery by PCR amplification; format: functional; conditions: route intraperitoneal
Procedure, shortened: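 Sprague-Dawley rats aged 6–8 weeks, 3–4 per group, given compound or hydrocortisone 10 mg/kg by intraperitoneal injection 1 h before cecal ligation and puncture. Resuscitated with 1 mL normal saline after surgery; sham animals handled identically. Lung tissue collected 24 h post-surgery; iNOS mRNA band intensities normalized to GAPDH.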

| IC50 [1] | IC50 (RAW264.7 [2]) | IC50 [3] | IC50 (Rattus norvegicus [4]) | IC50 (Neutrophil) | SMILES | Activity (RAW264.7 [5]) | inhibition (RAW264.7 [6]) | inhibition in vivo at 10 mg/kg (Rattus norvegicus [7]) | inhibition (RAW264.7 [8]) | inhibition in vivo at 10 mg/kg (Rattus norvegicus [9]) |
| --- | --- | --- | --- | --- | --- | --- | --- | --- | --- | --- |
| > 30 µM | > 30 µM | > 30 µM | > 30 µM | > 30 µM | c1ccc2c(c1)c1nc[nH]c1c1ccoc21 |  |  |  |  |  |
| > 10 µM | > 10 µM | > 10 µM | > 30 µM | > 30 µM | O=[N+]([O-])c1ccc(-c2nc3c4ccccc4c4occc4c3[nH]2)cc1 |  |  |  |  |  |
| 5 µM | > 10 µM | 7.4 µM | > 30 µM | > 30 µM | O=Cc1ccc(-c2nc3c4ccccc4c4occc4c3[nH]2)cc1 |  |  |  |  |  |
|  | 2.7 µM |  |  |  | CC(=N)NCc1cccc(CN)c1 [1400W] |  |  |  |  |  |
| 11.4 µM | > 10 µM | 16.3 µM | > 30 µM | > 30 µM | c1ccc(-c2nc3c4ccccc4c4occc4c3[nH]2)cc1 |  |  |  |  |  |
| 11.3 µM | 11.9 µM | 19.5 µM | > 30 µM | > 30 µM | c1coc(-c2nc3c4ccccc4c4occc4c3[nH]2)c1 | Non-toxic | Dose-dependent effect |  |  |  |
| > 30 µM | 1.5 µM | > 30 µM | > 30 µM | > 30 µM | O=[N+]([O-])c1ccc(-c2nc3c4ccccc4c4occc4c3[nH]2)o1 | Non-toxic | Dose-dependent effect |  |  |  |
| 12.5 µM |  | 11.9 µM |  |  | CN1CCN(CCCN2c3ccccc3Sc3ccc(C(F)(F)F)cc32)CC1 [TRIFLUOPERAZINE] |  |  |  |  |  |
| > 30 µM | 1.3 µM | > 30 µM | > 30 µM | > 30 µM | O=[N+]([O-])c1ccc(/C=C/c2nc3c4ccccc4c4occc4c3[nH]2)o1 | Non-toxic | Dose-dependent effect | 150% | Active | 30% |

| SMILES | IC50 [1] | IC50 (RAW264.7 [2]) | IC50 [3] | IC50 (Rattus norvegicus [4]) | IC50 (Neutrophil) | Activity (RAW264.7 [5]) | inhibition (RAW264.7 [6]) | inhibition in vivo at 10 mg/kg (Rattus norvegicus [7]) | inhibition (RAW264.7 [8]) | inhibition in vivo at 10 mg/kg (Rattus norvegicus [9]) |
| --- | --- | --- | --- | --- | --- | --- | --- | --- | --- | --- |
| c1ccc2c(c1)[I+]c1ccccc1-2 [DIPHENYLENEIODONIUM CHLORIDE] |  |  |  | 4.3 µM | 5.2 µM |  |  |  |  |  |
